Data as given in ChEMBL document CHEMBL4325899, “Synthesis and photocytotoxic activity of [1,2,3]triazolo[4,5-h][1,6]naphthyridines and [1,3]oxazolo[5,4-h][1,6]naphthyridines” (Eur J Med Chem, 2019).
Activity calls are given as the source filed them. The calls are words filed in the database; no cut-off is given here.

Assays:
[1] = Selectivity index, ratio of EC50 for human MCF10A cells under UV irradiation at 1.5 J/cm2 to EC50 for human MCF7 cells under UV irradiation at 1.5 J/cm2; type: toxicity; settings: MCF10A cells versus MCF7 cells, read-out: Ratio EC50
Method in brief: (§1)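 SI is the EC50 under irradiation in non-tumor MCF10A cells divided by the EC50 under irradiation in the tumor line. Both were MTT read-outs 72 h after 1.5 J/cm² at 365 nm.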

A-375 [2] = experiment: Phototoxicity against human A375 cells preincubated for 5 mins followed by compound washout and subsequent UV irradiation at 1.5 J/cm2 for 5 mins measured after 72 hrs by MTT assay; type: functional, cell-based; settings: A-375, light or radiation study
Method in brief: (§2)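 Compounds were diluted in DMSO (0.5% final), applied in triplicate for 5 min, then washed out with PBS. After medium removal, cells were irradiated on ice for 5 min at 365 nm (1.5 J/cm²) and then kept 72 h at 37 °C. Viability was read by MTT at 540 nm and expressed relative to 0.5% DMSO controls given the same treatment. EC50 is the concentration killing 50%, as the mean ± SD of at least three experiments.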

MCF-10A = experiment: Phototoxicity against human MCF10A cells preincubated for 5 mins followed by compound washout and subsequent UV irradiation at 1.5 J/cm2 for 5 mins measured after 72 hrs by MTT assay; type: cell-based; settings: light or radiation study; method in brief: as §2
[3] = Dark toxicity against human MCF7 cells preincubated for 5 mins followed by compound washout and measured after 72 hrs by MTT assay; type: cell-based
Method in brief: (§3)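 Cells were plated and allowed to attach overnight. Compounds were diluted in DMSO (0.5% final), with each concentration in triplicate, and applied for 5 min. Cells were then washed in PBS and given fresh medium. Without irradiation, cells were held 72 h at up to 50 μM. MTT (5 mg/mL stock) was added for 4 h, crystals were dissolved in SDS/HCl overnight, and absorbance was read at 540 nm. CC50 is the concentration killing 50% of cells, taken as the mean of at least three experiments.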

[4] = Selectivity index, ratio of EC50 for human MCF10A cells under UV irradiation at 1.5 J/cm2 to EC50 for human HT-29 cells under UV irradiation at 1.5 J/cm2; type: toxicity; settings: MCF10A cells versus HT-29 cells, read-out: Ratio EC50; method in brief: as §1
[5] = Selectivity index, ratio of EC50 for human MCF10A cells under UV irradiation at 1.5 J/cm2 to EC50 for human A375 cells under UV irradiation at 1.5 J/cm2; type: toxicity; settings: MCF10A cells versus A375 cells, read-out: Ratio EC50; method in brief: as §1
HT-29 [6] = experiment: Phototoxicity index, ratio of CC50 for human HT-29 cells to EC50 for human HT-29 cells under UV irradiation at 1.5 J/cm2
HT-29 [7] = experiment: Phototoxicity against human HT-29 cells preincubated for 5 mins followed by compound washout and subsequent UV irradiation at 1.5 J/cm2 for 5 mins measured after 72 hrs by MTT assay; type: functional, cell-based; settings: HT-29, light or radiation study; method in brief: as §2
A-375 [8] = experiment: Phototoxicity index, ratio of CC50 for human A375 cells to EC50 for human A375 cells under UV irradiation at 1.5 J/cm2
[9] = Phototoxicity index, ratio of CC50 for human MCF10A cells to EC50 for human MCF10A cells under UV irradiation at 1.5 J/cm2; type: cell-based, MCF-10A; settings: read-out: Ratio CC50/EC50
[10] = Solubility of the compound in DMSO; type: physicochemical
[11] = Dark toxicity against human MCF10A cells preincubated for 5 mins followed by compound washout and measured after 72 hrs by MTT assay; type: cell-based, MCF-10A; method in brief: as §3
MCF7 [12] = experiment: Phototoxicity index, ratio of CC50 for human MCF7 cells to EC50 for human MCF7 cells under UV irradiation at 1.5 J/cm2
[13] = Dark toxicity against human HT-29 cells preincubated for 5 mins followed by compound washout and measured after 72 hrs by MTT assay; type: cell-based; method in brief: as §3
MCF7 [14] = experiment: Phototoxicity against human MCF7 cells preincubated for 5 mins followed by compound washout and subsequent UV irradiation at 1.5 J/cm2 for 5 mins measured after 72 hrs by MTT assay; type: functional, cell-based; settings: MCF7, light or radiation study; method in brief: as §2
[15] = Dark toxicity against human A375 cells preincubated for 5 mins followed by compound washout and measured after 72 hrs by MTT assay; type: cell-based, A-375; method in brief: as §3
[16] = system: Human immunodeficiency virus 1; experiment: Antiviral activity against HIV1 3B infected in human MT4 cells assessed as decrease in viral replication by p24 ELISA; type: functional; settings: Human immunodeficiency virus 1, 3B, read-out: CIC95
MCF7 [17] = experiment: Induction of lysosomal activation in human MCF7 cells at 2 uM after 2 hrs in absence of UV irradiation by Lysotracker Green DND 26 staining-based confocal microscopic analysis; type: cell-based; settings: mcf7, 2 h
Method in brief: (§4)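 MCF7 cells (4x10⁵) on glass slides were loaded with LysoTracker Green DND-26 (175 nM) for 45 min in phenol-red-free, serum-free medium, before 2 µM compound with or without UV activation. Cells were fixed in 2% PFA 20 min or 2 h after UV and imaged confocally (ex 488 nm, em 500–530 nm). Controls were untreated cells with and without irradiation, and cells given PMA (400 nM).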

MCF7 [18] = experiment: Cell cycle arrest in human MCF7 cells assessed as accumulation of cells at G2/M phase at EC50 after 24 hrs under UV-irradiation by propidium iodide staining-based flow cytometric analysis (reference value: 26.3%); type: functional
MCF7 [19] = experiment: Cell cycle arrest in human MCF7 cells assessed as accumulation of cells at subG1 phase at EC50 after 24 hrs under UV-irradiation by propidium iodide staining-based flow cytometric analysis (reference value: 4.8%); type: functional
MCF7 [20] = experiment: Induction of ROS generation in human MCF7 cells at 2 uM preincubated for 30 mins followed by irradiation at 1.5 J/cm2 for 2 hrs by H2DCFDA probe-based fluorescence assay; type: functional, cell-based
Method in brief: (§5)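 MCF7 cells (3x10⁴) were plated 24 h ahead to reach 80–90% confluence. Compounds were applied for 30 min in phenol-red-free, serum-free medium, and H2DCFDA (10 µM) was added 15 min before irradiation (1.5 J/cm², ~365 nm) or no irradiation. DCF fluorescence (485/535 nm) was read 2 h after light and expressed relative to untreated controls (100%). PMA (400 nM) served as positive control; three independent experiments.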

MCF7 [21] = experiment: Induction of mitochondrial dysfunction in human MCF7 cells at 2 uM after 2 hrs in presence of UV irradiation by Mitotracker Orange CMTM-ROS staining-based confocal microscopic analysis; type: functional, cell-based
Method in brief: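 MCF7 cells (4x10⁵) were plated on glass slides for 24 h. They were then loaded with MitoTracker Orange CMTM-ROS (150 nM) for 45 min in phenol-red-free, serum-free medium, before 2 µM compound and UV photoactivation. Cells were fixed in 2% PFA 20 min or 2 h after UV and imaged confocally (ex 543 nm, em 560–620 nm). PMA (400 nM) served as ROS-inducer control.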

MCF7 [22] = experiment: Cell cycle arrest in human MCF7 cells assessed as accumulation of cells at G0/G1 phase at EC50 after 24 hrs under UV-irradiation by propidium iodide staining-based flow cytometric analysis (reference value: 44.2%); type: functional
MCF7 [23] = experiment: Induction of lysosomal activation in human MCF7 cells at 2 uM after 2 hrs in presence of UV irradiation by Lysotracker Green DND 26 staining-based confocal microscopic analysis; type: functional, cell-based; method in brief: as §4
MCF7 [24] = experiment: Induction of apoptosis in human MCF7 cells assessed as viable cells at EC50 after 4 hrs in presence of photoirradiation by Annexin V-FITC/propidium iodide staining-based flow cytometric analysis (reference value: 95%); type: functional
[25] = Photogeneration of oxygen in aqueous acetonitrile/water solution at 2.3 x 10^-5M measured after 1 hr under 150W irradiation by ADPA probe based spectra analysis
MCF7 [26] = experiment: Cell cycle arrest in human MCF7 cells assessed as accumulation of cells at S phase at EC50 after 24 hrs under UV-irradiation by propidium iodide staining-based flow cytometric analysis (reference value: 24.7%); type: functional
MCF7 [27] = experiment: Induction of ROS generation in human MCF7 cells at 0.5 to 2 uM measured after 30 mins under dark condition by H2DCFDA probe-based fluorescence assay; type: cell-based; settings: mcf7, 0.5 h; method in brief: as §5
MCF7 [28] = experiment: Induction of apoptosis in human MCF7 cells assessed as necrotic cells at EC50 after 4 hrs in presence of photoirradiation by Annexin V-FITC/propidium iodide staining-based flow cytometric analysis relative to control; type: functional
MCF7 [29] = experiment: Induction of apoptosis in human MCF7 cells assessed as apoptotic cells at EC50 after 4 hrs in presence of photoirradiation by Annexin V-FITC/propidium iodide staining-based flow cytometric analysis relative to control; type: functional
MCF7 [30] = experiment: Induction of ROS generation in human MCF7 cells at 2 uM measured after 30 mins under dark condition by H2DCFDA probe-based fluorescence assay; type: cell-based; settings: mcf7, 0.5 h; method in brief: as §5

SMILES | selectivity ratio [1] | EC50 (A-375 [2]) | EC50 (MCF-10A) | CC50 at 72 h [3] | selectivity ratio [4] | selectivity ratio [5] | Ratio CC50/EC50 (HT-29 [6]) | EC50 (HT-29 [7]) | Ratio CC50/EC50 (A-375 [8]) | selectivity ratio [9] | solubility [10] | CC50 at 72 h [11] | Ratio CC50/EC50 (MCF7 [12]) | CC50 at 72 h [13] | EC50 (MCF7 [14]) | CC50 at 72 h [15] | other results
COc1ccccc1-c1ccc2c(C)nc3oc(-c4cc(OC)c(OC)c(OC)c4)nc3c2n1 | 0.527 | 0.764 µM | 1.86 µM | > 50 µM | 9 | 2 | >254 | 0.197 µM | >65 | > 27 | Soluble | > 50 µM | >14 | > 50 µM | 3.53 µM | > 50 µM | –
COc1ccc(-c2ccc3c(C)nc4c(nnn4-c4ccc(OC)cc4)c3n2)cc1 | > 1 | 0.875 µM | > 50 µM | > 50 µM | > 29 | 57 | >29 | 1.74 µM | >57 | – | Soluble | > 50 µM | – | > 50 µM | > 50 µM | > 50 µM | –
COc1ccc(-n2nnc3c4nc(-c5ccccc5OC)ccc4c(C)nc32)cc1 | > 1 | 1.09 µM | > 50 µM | > 50 µM | > 1 | 46 | – | > 50 µM | >46 | – | Soluble | > 50 µM | – | > 50 µM | > 50 µM | > 50 µM | –
COc1cc(-c2nc3c(nc(C)c4ccc(-c5ccccc5)nc43)o2)cc(OC)c1OC | 0.737 | 1.44 µM | 4.38 µM | > 50 µM | 7 | 3 | >81 | 0.62 µM | >35 | > 11 | Soluble | > 50 µM | >8 | > 50 µM | 5.94 µM | > 50 µM | –
Cc1nc2oc(-c3ccccc3)nc2c2[nH]c(=O)ccc12 | – | 1.49 µM | > 50 µM | > 50 µM | – | 34 | – | > 50 µM | >34 | – | Soluble | > 50 µM | – | > 50 µM | > 50 µM | > 50 µM | –
O=C(c1cc(Cc2ccccc2)cc(CN2CCCS2(=O)=O)c1)c1ncc2cccnc2c1O | – | – | – | – | – | – | – | – | – | – | – | – | – | – | – | – | IC95 [16]: 0.39 µM
COc1ccc(-c2nc3c(nc(C)c4ccc(C)nc43)o2)cc1 | – | > 50 µM | > 50 µM | > 50 µM | > 12 | – | >12 | 4.28 µM | – | – | Soluble | > 50 µM | – | > 50 µM | > 50 µM | > 50 µM | –
COc1ccc(-c2ccc3c(C)nc4c(nnn4-c4ccccc4)c3n2)cc1 | 0.003 | 10.1 µM | 0.099 µM | > 50 µM | 1.01 | 0.009 | >508 | 0.099 µM | >5 | > 505 | Soluble | > 50 µM | >1.5 | > 50 µM | 34 µM | > 50 µM | –
COc1ccccc1-c1ccc2c(C)nc3oc(-c4ccccc4)nc3c2n1 | 0.884 | 0.633 µM | 1.17 µM | > 50 µM | 6 | 2 | >254 | 0.197 µM | >79 | > 43 | Soluble | > 50 µM | >38 | > 50 µM | 1.32 µM | > 50 µM | –
Cc1ccc2c(C)nc3oc(-c4ccccc4)nc3c2n1 | – | > 50 µM | > 50 µM | > 50 µM | > 8 | – | >8 | 6.59 µM | – | – | Soluble | > 50 µM | – | > 50 µM | > 50 µM | > 50 µM | –
COc1ccc(-n2nnc3c4nc(C)ccc4c(C)nc32)cc1 | – | > 50 µM | > 50 µM | > 50 µM | – | – | – | > 50 µM | – | – | Soluble | > 50 µM | – | > 50 µM | > 50 µM | > 50 µM | Activity (MCF7 [17]): Non-Toxic; Activity (MCF7 [18]): 26.6%; Activity (MCF7 [19]): 4.5%; Activity (MCF7 [20]): inactive; Activity (MCF7 [21]): inactive; Activity (MCF7 [22]): 43.2%; Activity (MCF7 [23]): inactive; Activity (MCF7 [24]): 90%; Activity [25]: Active; Activity (MCF7 [26]): 25.7%; Activity (MCF7 [27]): Non-Toxic; Activity (MCF7 [28]): 7%; Activity (MCF7 [29]): 4%; Activity (MCF7 [30]): Non-Toxic
